SKN-1 inh – suppressors of acrylamide-induced Pgst-4::GFP reporter in worms, primary screen, SKN-1 inhibitor project, whole organism, uHTS, GFP/RFP fluorescence ratio, strain VP596; C. elegans VP596 Pgst-4::GFP/RFP ratio, 24 h; AID 624304, 2012; 360,000 tested, 0.49% active; inhibition, % at 21.8 µM;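 active means interference check ratio from 0.5 to 1.5 plus GFP to RFP signal ratio inhibition reaching or exceeding a fixed threshold, cut at about 30% in these data, passing the limit was not always enough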
MT1-MMP act inh – blockers of MT1-MMP proenzyme processing, primary screen, HT1080 RFP-PRO-GFP cells, GFP/RFP fluorescence. Matrix metalloproteinase-14 (Homo sapiens), P50281. GFP/RFP ratio fluorescence, overnight; percent of plate control window, DMSO zero. GFP/RFP ratio change, % at 20 µM. 360,000 tested, 0.061% active;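 active means GFP/RFP ratio change of at least 30% with cell ATP level not reduced by more than half and red fluorescence within 50% of control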
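Read-out: GFP/RFP fluorescence ratio; Test system: RFP-PRO-GFP reporter HT1080 cells; Compound dosing: single-point 20 µM compound, 1% DMSO; Times: overnight compound exposure at 37 °C.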
MPTP block – mitochondrial permeability transition pore inhibitors, primary screen, biochemical, isolated mouse mitochondria, absorbance. Ca2+ swelling absorbance, 30 min. 360,000 tested, 1.4% active. inhibition, % at 10 µM;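 active means inhibition of 50% or more, scaled per plate between neutral and stimulator controls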
ATG4B inhibitor – ATG4B protease inhibitors, primary screen, biochemical, fluorescence, uHTS; inhibition, % at 8.33 µM; ATG4B cleavage of LC3-PLA2, NBD-HPC fluorescence, 1 h; Cysteine protease ATG4B (Homo sapiens), Q9Y4P1; 340,000 tested, 0.51% active; in the data active means inhibition above about 40%
Target sequence (Q9Y4P1 whole entry, looked up): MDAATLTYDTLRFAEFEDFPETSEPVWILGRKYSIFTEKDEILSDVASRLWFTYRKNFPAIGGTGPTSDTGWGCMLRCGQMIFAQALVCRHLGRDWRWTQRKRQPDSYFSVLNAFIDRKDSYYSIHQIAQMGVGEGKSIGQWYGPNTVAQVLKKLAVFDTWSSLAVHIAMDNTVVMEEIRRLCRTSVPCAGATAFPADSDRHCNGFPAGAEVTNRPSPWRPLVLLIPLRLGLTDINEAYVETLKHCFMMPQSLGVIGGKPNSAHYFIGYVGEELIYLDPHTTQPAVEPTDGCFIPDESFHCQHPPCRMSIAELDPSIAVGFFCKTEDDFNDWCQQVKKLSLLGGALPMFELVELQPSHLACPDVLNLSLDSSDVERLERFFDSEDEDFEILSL
Rh123 counter – fluorescence retest of MPTP screen hits in isolated mitochondria, single concentration; shares compounds with MPTP block; membrane potential, Rhodamine 123 fluorescence; inhibition, % at 10 µM; 5,000 tested, 78% active; AID 624504, 2012; in the data active means inhibition above about 22%
MPTP abs DR – mitochondrial permeability transition pore inhibitors, dose response, biochemical, absorbance, uHTS hits. shares compounds with MPTP block. isolated mitochondria swelling. IC50, µM. 780 tested, 58% active; in the data active means IC50 below about 20 µM
MPTP counter DR – fluorescent counter-screen in isolated mitochondria, dose response, counter-screen for MPTP inhibitor project, biochemical, fluorescence, uHTS hits. shares compounds with MPTP block. isolated mitochondria counterscreen, fluorescence read-out. IC50, µM. 780 tested, 49% active. AID 651564, 2012; in the data active means IC50 below about 80 µM
Numbers stand for hits. Most compounds without a hit are left out; they make up all but 2.3% or so of the library.

For Cc1ccccc1-c1nc(CN2CCC(C(=O)NC3CCN(Cc4ccccc4)CC3)CC2)c(C)o1 the results were SKN-1 inh inactive, MT1-MMP act inh inactive, MPTP block 68, ATG4B inhibitor inactive, Rh123 counter inactive, MPTP abs DR inactive and MPTP counter DR 75.
Screening O=S(=O)(Nc1ccccc1O)c1ccc(-c2ccccc2)cc1 returned SKN-1 inh inactive, MT1-MMP act inh inactive, MPTP block 84, ATG4B inhibitor inactive and Rh123 counter 90.
For CC12CCC(O)CC1=CCC1C2CCC2(C)C(c3ccn[nH]3)CCC12 (stereo unspecified) the results were SKN-1 inh inactive, MT1-MMP act inh inactive, MPTP block 56.6, ATG4B inhibitor inactive and Rh123 counter 88.2.
Screening COc1ccc(N2CCN(S(=O)(=O)c3ccc4c(c3)CCCC4)CC2)c([N+](=O)[O-])c1 returned SKN-1 inh inactive, MT1-MMP act inh inactive, MPTP block 79, ATG4B inhibitor inactive and Rh123 counter 79.
`Cn1nc(C(C)(C)C)cc1C(=O)NCc1cc(F)cc2c1OCOC2` gave SKN-1 inh inactive, MT1-MMP act inh inactive, MPTP block 92, ATG4B inhibitor inactive and Rh123 counter 84.
Screening CCn1c(COc2ccc3c(c2)OCO3)nnc1SCC(=O)c1ccc(Cl)cc1 returned SKN-1 inh inactive, MT1-MMP act inh inactive, MPTP block 58, ATG4B inhibitor inactive and Rh123 counter 79.
COC(=O)c1cc(NC(=O)c2cc(-c3ccc(Cl)cc3)oc2C(F)(F)F)ccc1N1CCOCC1 was read as SKN-1 inh inactive, MT1-MMP act inh inactive, MPTP block 76, ATG4B inhibitor inactive and Rh123 counter 80.
For CCSC1=NSC2=NC(=O)/C(=C\c3coc4ccccc4c3=O)C(=N)N12 the results were SKN-1 inh inactive, MT1-MMP act inh inactive, MPTP block 101, ATG4B inhibitor inactive and Rh123 counter 74.
Screening C#CCOCCOCCOCCNc1nc(N2CCN(C(=O)CCCCCCCCCCNC(=O)[C@H]([C@@H](C)CC)n3cc(CCCCCN)nn3)CC2)nc(N2CCN(C(=O)CCCCCCCCCCNC(=O)[C@H]([C@@H](C)CC)n3cc(CCCCN=C(N)N)nn3)CC2)n1 returned SKN-1 inh inactive, MT1-MMP act inh inactive and MPTP block inactive.
Screening COc1ccc(NS(=O)(=O)c2ccc(N3CCCC3)c(N)c2)cc1 returned SKN-1 inh inactive, MT1-MMP act inh inactive, MPTP block 78, ATG4B inhibitor inactive and Rh123 counter 84.
CSCC[C@H](NC(=O)c1ccc(Cl)c([N+](=O)[O-])c1)c1nc2ccccc2[nH]1 was read as SKN-1 inh inactive, MT1-MMP act inh inactive, MPTP block 58.7, ATG4B inhibitor inactive and Rh123 counter 83.0.
Screening CC1CCC(NC(=O)C(NS(=O)(=O)c2ccc(Br)cc2)C(C)C)CC1 (stereo unspecified) returned SKN-1 inh inactive, MT1-MMP act inh inactive and MPTP block inactive.
Screening COc1ccc(-n2cnc3cc(NS(=O)(=O)c4ccc(C)cc4)ccc32)cc1 returned SKN-1 inh inactive, MT1-MMP act inh inactive and MPTP block inactive.
O=C(COC(=O)c1cc(=O)[nH]c(=O)[nH]1)Nc1cccc(S(=O)(=O)N2CCCCC2)c1 was read as SKN-1 inh inactive, MT1-MMP act inh inactive, MPTP block inactive and ATG4B inhibitor inactive.
`CC(C)Nc1ccc(Nc2ccnc3cc4ccccc4cc23)cc1` gave SKN-1 inh inactive, MT1-MMP act inh inactive, MPTP block 68, ATG4B inhibitor inactive and Rh123 counter 70.
For C[C@H]1CN([C@@H](C)CO)C(=O)c2cc(NC(=O)Cc3ccccc3)ccc2O[C@H]1CN(C)Cc1ccccc1 the results were SKN-1 inh inactive, MT1-MMP act inh inactive, MPTP block inactive and ATG4B inhibitor inactive.
For CN(C)CCCN1c2ccc(O)cc2Sc2ccc(Cl)cc21 the results were SKN-1 inh inactive, MT1-MMP act inh inactive and MPTP block inactive.
COc1ccc(CNC(=O)c2cccc3c(-c4cccnc4)coc23)cc1OC was read as SKN-1 inh inactive, MT1-MMP act inh inactive, MPTP block 98.9 and Rh123 counter 100.3.
For CC(=O)C1CCC2C3CC=C4CC(SC(=N)N)CCC4(C)C3CCC12C (stereo unspecified) the results were SKN-1 inh inactive, MT1-MMP act inh inactive, MPTP block 80, ATG4B inhibitor inactive and Rh123 counter 24.
For Cc1cc(=O)oc2cc(O)cc(OCc3ccccc3)c12 the results were SKN-1 inh inactive, MT1-MMP act inh inactive, MPTP block 78, ATG4B inhibitor inactive and Rh123 counter 98.
COC(=O)C1CCN(C2CN(Cc3ccc(F)cc3)S(=O)(=O)C2)CC1 (stereo unspecified) was read as SKN-1 inh inactive, MT1-MMP act inh inactive and MPTP block inactive.
`CCOC(=O)c1c(C)[nH]c(C(=O)N/N=C/c2cccc(OC)c2)c1C` gave SKN-1 inh inactive, MT1-MMP act inh inactive, MPTP block inactive and ATG4B inhibitor inactive.
For Cc1ccc2c(c1)c(CC(=O)Nc1ccc(F)cc1)c(C(=O)O)n2C the results were SKN-1 inh inactive, MT1-MMP act inh inactive, MPTP block inactive and ATG4B inhibitor inactive.
For Cc1ccc(NC(=O)CSc2ccccc2NC(=O)c2ccccc2Cl)cc1Cl the results were SKN-1 inh inactive, MT1-MMP act inh inactive, MPTP block 90, ATG4B inhibitor inactive and Rh123 counter 87.
Cc1nc(Nc2ccc(Cl)c(Cl)c2)sc1C(=O)Nc1ccccc1 was read as SKN-1 inh inactive, MT1-MMP act inh inactive, MPTP block 82, ATG4B inhibitor inactive and Rh123 counter 64.
CCN(c1ccccc1)S(=O)(=O)c1cc(NC(=O)C2CC2)ccc1Cl was read as SKN-1 inh inactive, MT1-MMP act inh inactive, MPTP block inactive and ATG4B inhibitor inactive.
`Cc1ccc(-c2nc3ccc([N+](=O)[O-])cc3[nH]2)cc1` gave SKN-1 inh inactive, MT1-MMP act inh inactive, MPTP block 76, ATG4B inhibitor inactive and Rh123 counter 82.
For Cc1ccccc1NC(=O)c1sc(NC(=O)COc2ccccc2)c(C#N)c1C the results were SKN-1 inh inactive, MT1-MMP act inh inactive, MPTP block 54.2, ATG4B inhibitor inactive and Rh123 counter 75.4.
`CNC(=S)NNC(=O)CSCc1c(Cl)cccc1Cl` gave SKN-1 inh inactive, MT1-MMP act inh inactive, MPTP block inactive and ATG4B inhibitor inactive.
Screening COc1cc(NC(=O)c2cc3ccccc3cc2OC)ccc1NC(=O)c1cccs1 returned SKN-1 inh inactive, MT1-MMP act inh inactive, MPTP block inactive and ATG4B inhibitor inactive.
For CSc1nc2ccc(NS(=O)(=O)c3c(Cl)cccc3Cl)cc2s1 the results were SKN-1 inh inactive, MT1-MMP act inh inactive, MPTP block inactive and ATG4B inhibitor inactive.

Source: PubChem BioAssay (Sanford-Burnham Center for Chemical Genomics)
